Test results as given in ChEMBL document CHEMBL1145493, “Exposure-response analyses of tigecycline efficacy in patients with complicated skin and skin-structure infections” (Antimicrob Agents Chemother, 2007).
Converted amounts (≈) assume the structure as drawn.

Assays:
[1] = AUC at 24 hrs steady state in patient with complicated skin and skin structure infection at 50 mg loading dose followed by 25 mg every 12 hrs; type: ADME, organism-based; design: time < 24 hr, dose 50 mg; conditions: human, plasma
Method in brief: (§1)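 Tigecycline given i.v. for 7 to 14 days. Levels were measured by validated LC-MS/MS (LLOQ 10 ng/ml). Steady-state AUC24 was derived from a population PK model in evaluable patients pooled from three trials.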

[2] = AUC at 24 hrs steady state in patient with complicated skin and skin structure infection at 100 mg loading dose followed by 50 mg every 12 hrs; type: ADME, organism-based; design: dose 100 mg, time < 24 hr; conditions: human, plasma; method in brief: as §1
[3] = AUC (24 hrs)/MIC in patient with baseline skin pathogens at 50 mg loading dose followed by 25 mg every 12 hrs; type: ADME, cell-free; conditions: human, plasma
Method in brief: (§2)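 Per-patient ratio of model-derived steady-state AUC24 to the MIC of the baseline pathogen. The AUC24 came from population PK analysis of serum LC-MS/MS levels sampled predose and at 1, 3 and 6 h. MICs were set centrally by CLSI broth dilution in fresh media on isolates taken at baseline, with i.v. dosing over 7 to 14 days.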

[4] = AUC (24 hrs)/MIC in patient with baseline skin pathogens at 100 mg loading dose followed by 50 mg every 12 hrs; type: ADME, cell-free; conditions: human, plasma; method in brief: as §2
[5] = tested on: Enterococcus faecalis; experiment: Antibacterial activity against Enterococcus faecalis; type: functional
Method in brief: (§3)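 MICs for baseline pathogens isolated from patients with complicated skin and skin-structure infections. Isolates went to a central laboratory for identification and susceptibility testing by CLSI broth dilution in fresh media.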

[6] = tested on: Enterococcus faecium; experiment: Antibacterial activity against Enterococcus faecium; type: functional; method in brief: as §3
[7] = tested on: Staphylococcus aureus; experiment: Antibacterial activity against Staphylococcus aureus; type: functional
Method in brief: (§4)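 Baseline isolates from cSSSI patients in three pooled tigecycline trials (one phase 2, two phase 3) were identified and susceptibility-tested at a central laboratory. MICs were determined by broth dilution in fresh media following Clinical and Laboratory Standards Institute guidelines.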

[8] = tested on: Streptococcus agalactiae; experiment: Antibacterial activity against Streptococcus agalactiae; type: functional; method in brief: as §3
[9] = tested on: Streptococcus anginosus; experiment: Antibacterial activity against Streptococcus anginosus; type: functional; method in brief: as §3
[10] = tested on: Streptococcus constellatus; experiment: Antibacterial activity against Streptococcus constellatus; type: functional; method in brief: as §3
[11] = tested on: Streptococcus dysgalactiae; experiment: Antibacterial activity against Streptococcus dysgalactiae; type: functional; method in brief: as §3
[12] = tested on: Streptococcus dysgalactiae subsp. equisimilis; experiment: Antibacterial activity against Streptococcus equisimilis; type: functional; method in brief: as §3
[13] = tested on: Streptococcus intermedius; experiment: Antibacterial activity against Streptococcus intermedius; type: functional; method in brief: as §3
[14] = tested on: Streptococcus pyogenes; experiment: Antibacterial activity against Streptococcus pyogenes; type: functional; method in brief: as §3
[15] = tested on: Acinetobacter calcoaceticus; experiment: Antibacterial activity against Acinetobacter calcoaceticus; type: functional; method in brief: as §3
[16] = tested on: Acinetobacter baumannii; experiment: Antibacterial activity against Acinetobacter baumannii; type: functional; method in brief: as §4
[17] = tested on: Acinetobacter haemolyticus; experiment: Antibacterial activity against Acinetobacter haemolyticus; type: functional; method in brief: as §3
[18] = tested on: Klebsiella pneumoniae; experiment: Antibacterial activity against Klebsiella pneumoniae; type: functional; method in brief: as §4
[19] = tested on: Proteus mirabilis; experiment: Antibacterial activity against Proteus mirabilis; type: functional; method in brief: as §3
[20] = tested on: Pseudomonas aeruginosa; experiment: Antibacterial activity against Pseudomonas aeruginosa; type: functional; method in brief: as §4
[21] = tested on: Serratia marcescens; experiment: Antibacterial activity against Serratia marcescens; type: functional; method in brief: as §3
[22] = tested on: Citrobacter koseri; experiment: Antibacterial activity against Citrobacter koseri; type: functional; method in brief: as §3
[23] = tested on: Citrobacter freundii; experiment: Antibacterial activity against Citrobacter freundii; type: functional; method in brief: as §3
[24] = tested on: Enterobacter cloacae; experiment: Antibacterial activity against Enterobacter cloacae; type: functional; method in brief: as §4
[25] = tested on: Escherichia coli; experiment: Antibacterial activity against Escherichia coli; type: functional; method in brief: as §4
[26] = tested on: Klebsiella oxytoca; experiment: Antibacterial activity against Klebsiella oxytoca; type: functional; method in brief: as §3

CN(C)c1cc(NC(=O)CNC(C)(C)C)c(O)c2c1C[C@H]1C[C@H]3[C@H](N(C)C)C(O)=C(C(N)=O)C(=O)[C@@]3(O)C(O)=C1C2=O [TIGECYCLINE]
AUC at 24 h [1]: 2660 ng·h/mL | AUC at 24 h [2]: 5390 ng·h/mL | RatioAUC/MIC [3]: 13.3 | RatioAUC/MIC [4]: 32.5 | MIC [5]: 0.12 µg/mL (≈ 0.205 µM) | MIC [6]: 0.06 µg/mL (≈ 0.102 µM) | MIC [7]: 0.06 µg/mL (≈ 0.102 µM) | MIC [8]: 0.06 µg/mL (≈ 0.102 µM) | MIC [9]: 0.06 µg/mL (≈ 0.102 µM) | MIC [10]: 0.12 µg/mL (≈ 0.205 µM) | MIC [11]: 0.12 µg/mL (≈ 0.205 µM) | MIC [12]: 0.06 µg/mL (≈ 0.102 µM) | MIC [13]: 0.06 µg/mL (≈ 0.102 µM) | MIC [14]: 0.06 µg/mL (≈ 0.102 µM) | MIC [15]: 0.25 µg/mL (≈ 0.427 µM) | MIC [16]: 0.25 µg/mL (≈ 0.427 µM) | MIC [17]: 0.5 µg/mL (≈ 0.854 µM) | MIC [18]: 0.5 µg/mL (≈ 0.854 µM) | MIC [19]: 2 µg/mL (≈ 3.41 µM) | MIC [20]: 8 µg/mL (≈ 13.7 µM) | MIC [21]: 1 µg/mL (≈ 1.71 µM) | MIC [22]: 0.5 µg/mL (≈ 0.854 µM) | MIC [23]: 0.5 µg/mL (≈ 0.854 µM) | MIC [24]: 1 µg/mL (≈ 1.71 µM) | MIC [25]: 0.25 µg/mL (≈ 0.427 µM) | MIC [26]: 0.5 µg/mL (≈ 0.854 µM)
